# In PubChem BioAssay:
# Active and inactive are the calls of the source.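 Rule for the calls, unless noted: active = viability loss from added drug above about 55%, and viability with drug at most 40%, in both replicates (limit read from the data, passing the limit was not always enough); inconclusive = both conditions met in only one replicate; inactive = neither replicate meets both conditions.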
# How the values were obtained:
# [1] = reducers of endogenous Her2 protein level, primary screen, SKBR3 breast tumor cells, AlphaScreen, ATP viability (AID 461;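 active = Her2 level under about 52% in both replicate screens, with viability over 70% of control, limit read from the data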;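 for Her2 level: lower value means less Her2 protein in the cells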;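 for viability: percent of carrier control wells set as 100% viability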); conditions: 18-24 h, measured here: SKBR3 viability, ATP luminescence, at 10 µM
# [2] = molecular target: Receptor tyrosine-protein kinase erbB-2 (Homo sapiens) (UniProt P04626); assay: as above; conditions: 18-24 h, at 10 µM, stronger effect = lower value
# [3] = SK-BR-3 cell growth inhibitors, pilot screen, 24 h, human (AID 572;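 active = viability at or below 10% of carrier control in both of two separate runs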;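 note: compound exposure lasted between 18 and 24 h rather than exactly 24 h; 100% = carrier-treated control wells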); conditions: SK-BR-3 viability, CellTiter-Glo luminescence, at 10 µM, stronger effect = lower value
# [4] = HUVEC growth inhibition – cell-based, human, primary screen (AID 575;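 active = viability at or below 30% in both replicate assays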;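 note: 100% = median of untreated cell wells with 0.1% DMSO on each plate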); conditions: HUVEC proliferation, CellTiter-Glo luminescence, 72 h; at 10 µM; stronger effect = lower value
# Outline: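 Timing: 72 h treatment at 37 °C; material: HUVEC primary cells; technique: CellTiter-Glo luminescence measuring cellular ATP; controls: vehicle and MePR control wells; measure: percent of median DMSO-control luminescence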
# [5] = growth inhibitors of H69AR lung tumor, primary screen, human, duplicate replicates (AID 580;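 active = viability at or under a set limit in both replicates, limit being median viability minus 3 SD, cut at about 48% in these data, passing the limit was not always enough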;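 note: 100% = mean luminescence of untreated wells and 0% = no signal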); conditions: H69AR lung tumor cells viability, ATP luminescence, 72 h; at 10 µM; stronger effect = lower value
# [6] = reversal of MRP1-mediated doxorubicin resistance, pilot screen, H69AR cells, doxorubicin co-treatment (AID 601); conditions: CellTiter-Glo, 72 h, at 10 µM; for differential viability (reversal): stronger effect = higher value
# [7] = 384-well plate pilot, post-Golgi transport modulator project, inhibition of yeast transport mutant growth (AID 636; in the data active = inhibition above about 31%); conditions: absorbance 615 nm, about 18 h, stronger effect = higher value
# [8] = growth suppression of yeast trafficking mutant, preliminary HTS, modulators of trafficking downstream of Golgi apparatus project, 1536-format plate, OD 615 nm (AID 637; in the data active = inhibition above about 30%); conditions: yeast transport mutant growth, absorbance 615 nm, 18 h; stronger effect = higher value
# [9] = H69AR cells + 2 uM doxorubicin, measured here: viability with 2 uM doxorubicin, stronger effect = lower value
# [10] = H69AR cells, compound alone cytotoxicity
# Chain of Receptor tyrosine-protein kinase erbB-2 (Homo sapiens) (P04626 whole entry, looked up): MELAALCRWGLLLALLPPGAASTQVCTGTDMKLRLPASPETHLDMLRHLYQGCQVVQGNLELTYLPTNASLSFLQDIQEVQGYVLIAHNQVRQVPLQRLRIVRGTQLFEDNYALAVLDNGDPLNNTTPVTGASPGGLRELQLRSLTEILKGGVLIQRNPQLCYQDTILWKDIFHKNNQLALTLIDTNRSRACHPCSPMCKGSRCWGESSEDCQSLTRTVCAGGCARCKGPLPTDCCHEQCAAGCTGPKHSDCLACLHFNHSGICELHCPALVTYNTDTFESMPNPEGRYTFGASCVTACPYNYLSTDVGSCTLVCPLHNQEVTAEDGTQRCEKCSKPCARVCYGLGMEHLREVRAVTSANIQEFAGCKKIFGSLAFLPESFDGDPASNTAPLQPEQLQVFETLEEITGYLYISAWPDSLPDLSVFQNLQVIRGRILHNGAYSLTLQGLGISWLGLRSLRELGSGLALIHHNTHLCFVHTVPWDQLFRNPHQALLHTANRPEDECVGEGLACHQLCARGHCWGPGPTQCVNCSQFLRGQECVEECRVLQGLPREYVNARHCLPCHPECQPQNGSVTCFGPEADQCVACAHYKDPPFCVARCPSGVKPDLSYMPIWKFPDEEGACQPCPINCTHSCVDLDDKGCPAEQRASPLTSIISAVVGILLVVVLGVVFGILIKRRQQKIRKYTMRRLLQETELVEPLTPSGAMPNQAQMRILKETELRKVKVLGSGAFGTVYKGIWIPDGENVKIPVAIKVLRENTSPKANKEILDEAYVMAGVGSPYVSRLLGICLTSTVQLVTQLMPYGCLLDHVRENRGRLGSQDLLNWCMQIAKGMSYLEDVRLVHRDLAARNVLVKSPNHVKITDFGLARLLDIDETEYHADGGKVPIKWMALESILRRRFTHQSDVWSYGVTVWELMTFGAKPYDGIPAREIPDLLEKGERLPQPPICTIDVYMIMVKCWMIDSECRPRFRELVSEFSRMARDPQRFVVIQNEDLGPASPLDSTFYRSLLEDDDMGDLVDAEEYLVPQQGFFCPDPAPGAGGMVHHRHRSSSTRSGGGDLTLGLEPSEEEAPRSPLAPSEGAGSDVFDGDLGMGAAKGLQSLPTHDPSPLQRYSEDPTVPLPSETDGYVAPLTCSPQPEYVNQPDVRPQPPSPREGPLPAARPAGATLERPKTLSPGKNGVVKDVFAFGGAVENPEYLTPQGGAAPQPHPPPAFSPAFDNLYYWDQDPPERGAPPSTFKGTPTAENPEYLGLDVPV
Structure (SMILES),viability [1] [%],Her2 level [2],viability [3],viability [4],viability [5],differential viability (reversal) ([6]; H69AR cells + 2 uM doxorubicin),"viability [6, 9] [%]","viability [6, 10] [%]",inhibition [7],inhibition [8]
Cc1cc(N2C(=O)C3C4C=CC(C4)C3C2=O)ccc1Br (stereo not given),107,99.5% (inactive),107% (inactive),87.8% (inactive),101% (inactive),11.6% (inactive),89.3,101,-6.58% (inactive),-5.4% (inactive)
CCNC(=O)C1CC(=O)N(Cc2ccc3c(c2)OCO3)C(=Nc2ccc(F)cc2)S1 (stereo not given),124,112% (inactive),124% (inactive),85.6% (inactive),82.6% (inactive),-5.16% (inactive),87.8,82.6,-6.58% (inactive),-6.98% (inactive)
O=C(NC1CCCC1)c1ccc2nc[nH]c2c1,93.5,94.5% (inactive),93.5% (inactive),103% (inactive),91.2% (inactive),9.56% (inactive),81.7,91.2,-6.23% (inactive),-0.79% (inactive)
O=c1[nH]c(NCc2ccco2)nnc1Cc1ccccc1Cl,96.5,84% (inactive),96.5% (inactive),41.2% (inactive),13.3% (active),-44.5% (inactive),57.8,13.3,-7.67% (inactive),4.92% (inactive)
Cc1ccc(CN2C(=O)CCC2C(=O)NCC2CCCO2)cc1 (stereo not given),90,81% (inactive),90% (inactive),82.8% (inactive),103% (inactive),5.64% (inactive),97.3,103,-1.45% (inactive),3.55% (inactive)
Cc1ccc(C)c(NC(=O)CC(NCCCN2CCOCC2)C(=O)O)c1 (stereo not given),94,93.5% (inactive),94% (inactive),106% (inactive),88.3% (inactive),-8.47% (inactive),96.8,88.3,-0.78% (inactive),9.51% (inactive)
O=C(OCC(=O)N1CCCC1)c1ccccc1OCc1ccccc1,96,79.5% (inactive),96% (inactive),73.2% (inactive),99.4% (inactive),11.1% (inactive),88.3,99.4,-7.7% (inactive),1.31% (inactive)
CNC(=O)c1nnn(Cc2ccccc2)c1NC(C)=O,97.5,105% (inactive),97.5% (inactive),104% (inactive),88.9% (inactive),-7.25% (inactive),96.1,88.9,1.35% (inactive),12.5% (inactive)
COC(=O)c1ccccc1NC(=O)c1noc2c1CCC2,93,83.5% (inactive),93% (inactive),86.7% (inactive),74.8% (inactive),-4.56% (inactive),79.4,74.8,-7.37% (inactive),2.55% (inactive)
CCOC(=O)N1CCN(CC(=O)c2c(C)[nH]c3ccccc23)CC1,94,98% (inactive),94% (inactive),79.9% (inactive),75.2% (inactive),-7.93% (inactive),83.1,75.2,-5.41% (inactive),-3.93% (inactive)
CC1(C)OC(=O)C(=CNc2ccccc2)C(=O)O1,98,94% (inactive),98% (inactive),98.7% (inactive),108% (inactive),10.9% (inactive),97.2,108,0.39% (inactive),0.18% (inactive)
CCOc1ccccc1C(=O)N1CCN(c2cccc(Cl)c2)CC1,118,80% (inactive),118% (inactive),23.3% (active),28.2% (active),-35.7% (inactive),63.8,28.2,-4.53% (inactive),1.15% (inactive)
c1ccc(-n2nnnc2OCCOc2nnnn2-c2ccccc2)cc1,92,106% (inactive),92% (inactive),82.2% (inactive),80.4% (inactive),-6.12% (inactive),86.5,80.4,-2.24% (inactive),9.18% (inactive)
Cc1cccc(-c2nc(CN3CCCC(C(=O)NC4CCCC4)C3)c(C)o2)c1 (stereo not given),86,86.5% (inactive),86% (inactive),72.3% (inactive),84.2% (inactive),-11.2% (inactive),95.4,84.2,1.73% (inactive),2.9% (inactive)
Cc1ccc(-c2nnn(CC(=O)N(Cc3ccco3)C(C(=O)NC(C)(C)C)c3cccs3)n2)o1 (stereo not given),119,81% (inactive),119% (inactive),89.1% (inactive),95.9% (inactive),6.13% (inactive),89.8,95.9,0.4% (inactive),-4.1% (inactive)
O=C(O)c1cc2c(s1)CCCC2,88.5,93% (inactive),88.5% (inactive),104% (inactive),89.9% (inactive),-1.15% (inactive),91.1,89.9,-1.03% (inactive),-7.83% (inactive)
CCC(=O)c1ccc(OCCN2CCOCC2)cc1,99.5,91.5% (inactive),99.5% (inactive),111% (inactive),109% (inactive),17% (inactive),92.1,109,-5% (inactive),-3.87% (inactive)
COc1ccc2c(-c3cccnc3)cc(=O)[nH]c2c1,116,93.5% (inactive),116% (inactive),87.2% (inactive),96% (inactive),8.77% (inactive),87.2,96,-6.4% (inactive),4.43% (inactive)
Cc1ccc(-n2ncc3c(=O)n(CC(=O)NC4CCCCC4)cnc32)cc1C,105,108% (inactive),105% (inactive),92.7% (inactive),87.4% (inactive),1.56% (inactive),85.8,87.4,-3.68% (inactive),-1.13% (inactive)
COc1cc(OC)cc(-c2nc3cc(C)ccc3o2)c1,95.5,70.5% (inactive),95.5% (inactive),62.8% (inactive),73% (inactive),-2.79% (inactive),75.8,73,-3.16% (inactive),-4.52% (inactive)
Cc1cc(C)c2c(C)nn(C3CCCCC3)c2n1,81.5,114% (inactive),81.5% (inactive),80.8% (inactive),95.5% (inactive),12.3% (inactive),83.2,95.5,6.62% (inactive),14.1% (inactive)
COc1ncnc2c1N=C1CC(C)(C)CC(N)=C1S2,92.5,86% (inactive),92.5% (inactive),99% (inactive),87.5% (inactive),4.68% (inactive),82.8,87.5,-5.07% (inactive),-2.3% (inactive)
O=C(CCN1CCc2ccccc2C1)Nc1ccc2c(c1)OCO2,88.5,94% (inactive),88.5% (inactive),84.4% (inactive),87.1% (inactive),-18.3% (inactive),105,87.1,-4.4% (inactive),0.81% (inactive)
CCOc1ccccc1C1CC(=O)NC(SCC)=C1C#N (stereo not given),85.5,89% (inactive),85.5% (inactive),109% (inactive),97% (inactive),7.42% (inactive),89.6,97,-6.08% (inactive),-2.17% (inactive)
Cc1occc1-c1nnc(SCC(=O)NCC2CCCO2)n1C (stereo not given),86,96.5% (inactive),86% (inactive),92.2% (inactive),96.6% (inactive),2.64% (inactive),94,96.6,-4.93% (inactive),18.7% (inactive)
COc1ccc(Oc2nc(Oc3ccc(OC)cc3)nc(Oc3ccc(OC)cc3)n2)cc1,104,102% (inactive),104% (inactive),95.6% (inactive),94.6% (inactive),6.92% (inactive),87.7,94.6,-0.93% (inactive),-5.81% (inactive)
COc1ccc2c(c1)Sc1ccccc1N2CCN(C)C,88.5,86.5% (inactive),88.5% (inactive),59.1% (inactive),68.8% (inactive),-3.43% (inactive),72.3,68.8,-5.39% (inactive),-6.29% (inactive)
CCOC(=O)c1c(N)sc(C(=O)N2CCOCC2)c1C,127,115% (inactive),127% (inactive),103% (inactive),98.9% (inactive),1.31% (inactive),97.6,98.9,-7.07% (inactive),-1.75% (inactive)
CCOC(=O)C1CCN(C(=O)C2(NC(=O)Nc3ccccc3Cl)CCCCC2)CC1,133,98% (inactive),133% (inactive),105% (inactive),87.9% (inactive),7.69% (inactive),80.2,87.9,-1.95% (inactive),-1.11% (inactive)
N#CC1=C(SCC(=O)NC2CCCCC2)NC(=O)CC1c1ccco1 (stereo not given),113,98% (inactive),113% (inactive),74.8% (inactive),30.6% (active),-52.5% (inactive),83.1,30.6,-6.53% (inactive),0.97% (inactive)
